A short description of assay [1]: Ratio of antihypertension to platelet activation.
For assay [2], the system named is Rattus norvegicus. The assay is described as follows: Antihypertensive activity using C16-PAF in rat at a doses ranging from 1-10 nmol/kg iv. It counts as functional. In short, it runs like this: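 Male Wistar rats (350-430 g, 3-6 per group) under sodium pentobarbital anesthesia (60 mg/kg). Arterial pressure was recorded through a femoral artery catheter. Doses were given iv through a vena cava catheter once readings were stable. Pressure and heart rate were followed every 5 min for 40 min. Falls were expressed relative to C16-PAF given at 1-10 nmol/kg iv.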

A further assay is filed under the species Oryctolagus cuniculus. The assay is described as follows: Relative activity against platelet aggregation in [14C]5-HT preloaded rabbit platelet for 2 mins. It counts as functional. In short, it runs like this: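 Rabbit platelets preloaded with [14C]serotonin were incubated with a range of analogue amounts for 2 min at 20 °C, and [14C]serotonin release was measured. Activity was expressed relative to the ED50 of C16-PAF.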

For assay [3], the system named is Rattus norvegicus. As to the kind of experiment: Hypotensive activity in spontaneously hypertensive rat expressed as decrease in systolic BP at 0.1 mg/kg, po. Format: functional. In short, it runs like this: (§1)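 Male SHR aged 18-20 weeks, fasted 24 h with free access to water, dosed orally. Systolic pressure was measured indirectly by tail cuff, with heart rate recorded at the same time. The fall in mmHg was read 3 h after dosing, with 4-5 animals per dose, reported as mean ±.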

The test system of assay [4] is Rattus norvegicus. The assay is described as follows: Hypotensive activity in spontaneously hypertensive rat expressed as decrease in systolic BP at 1 mg/kg, po. It counts as functional. The procedure, abridged: as §1
Assay [5] deals with Rattus norvegicus. The assay is described as follows: Hypotensive activity in spontaneously hypertensive rat expressed as decrease in systolic BP at 25 mg/kg, po. It counts as functional. The procedure, abridged:
(§2)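 Male SHR (18-20 weeks old), food withdrawn 24 h beforehand with free access to water; compound given orally; systolic blood pressure in the tail artery read indirectly by tail-cuff, heart rate recorded simultaneously; decrease in systolic pressure (mmHg) taken 3 h after dosing; n = 4-5 animals per dose.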

In assay [6] the test system is Rattus norvegicus. As to the kind of experiment: Hypotensive activity in spontaneously hypertensive rat expressed as decrease in systolic BP at 3 mg/kg, po. Format: functional. In short, it runs like this: as §2
Assay [7] concerns Rattus norvegicus. As to the kind of experiment: Hypotensive activity in spontaneously hypertensive rat expressed as decrease in systolic BP at 0.3mg/kg, po. Format: functional. The procedure, abridged: as §2

On to `CCCCCCCCCCCCCCCCOC(C)C(COP(=O)([O-])OCC[N+](C)(C)C)OC(C)=O` (single isomer, unassigned; enantiomer 3), for which, in assay [1], the Ratio stood at 0.18. Besides, the Relative activity is listed as 0.0001 in the assay with Rattus norvegicus [2] and 0.00056 in the assay listed under Oryctolagus cuniculus.

`CCCCCCCCCCCCCCCCOCC(OC(C)=O)C(C)OP(=O)([O-])OCC[N+](C)(C)C` (single isomer, unassigned): the Ratio in assay [1] was found to be 1.82. Also, the figures for the Relative activity with Rattus norvegicus [2] and in the assay listed under Oryctolagus cuniculus were 0.001 and 0.00055, respectively.

Turning to `CCCCCCCCCCCCCCCCOCC(OC(C)=O)C(C)OP(=O)([O-])OCC[N+](C)(C)C` (stereo in doubt; 6), the Ratio in assay [1] is given as 1.57. The Relative activity in the assay with Rattus norvegicus [2] was 0.0014; in the assay filed under Oryctolagus cuniculus it was 0.00089.

`CCCCCCCCCCCCCCCCOCC(OC(C)=O)C(C)OP(=O)([O-])OCC[N+](C)(C)C` (stereo in doubt): the Relative activity with Rattus norvegicus [2] came out at 0.0002.

Regarding `CCCCCCCCCCCCCCCCOC(C)C(COP(=O)([O-])OCC[N+](C)(C)C)OC(C)=O` (stereo in doubt; 2), in assay [1], the Ratio amounted to 6.78. Further, the Decrease with Rattus norvegicus [3] is 35 mmHg; in the assay with Rattus norvegicus [4] it was 69 mmHg. Also, the results for the Relative activity with Rattus norvegicus [2] and in the assay listed under Oryctolagus cuniculus were 0.059 and 0.0087, respectively.

As to `CCCCCCCCCCCCCCCCOCC(COP(=O)([O-])OCC[N+](C)(C)C)OC(C)=O` (stereo unspecified) [PLATELET ACTIVATING FACTOR], the Decrease in the assay with Rattus norvegicus [5] was found to be 53 mmHg; with Rattus norvegicus [6], 5 mmHg; in the assay on Rattus norvegicus [7] it was 4 mmHg. Moreover, in assay [1], the Ratio was 1. The Relative activity in the assay with Rattus norvegicus [2] and in the assay listed under Oryctolagus cuniculus was 1 in each case.

`CCCCCCCCCCCCCCCCOC(C)C(COP(=O)([O-])OCC[N+](C)(C)C)OC(C)=O` (stereo in doubt; 3): the Relative activity with Rattus norvegicus [2] was determined as 0.00033.

As to `CCCCCCCCCCCCCCCCOCC(OC(C)=O)C(C)OP(=O)([O-])OCC[N+](C)(C)C` (stereo in doubt; 5), in assay [1], the Ratio came to 3.64. Also, the Relative activity with Rattus norvegicus [2] is reported as 0.002.

Regarding `CCCCCCCCCCCCCCCCOC(C)C(COP(=O)([O-])OCC[N+](C)(C)C)OC(C)=O` (single isomer, unassigned; enantiomer 2), the Relative activity with Rattus norvegicus [2] turned out to be 0.0002.

For the compound `CCCCCCCCCCCCCCCCOCC(C)(COP(=O)([O-])OCC[N+](C)(C)C)OC(C)=O` (stereo unspecified), the Relative activity in the assay with Rattus norvegicus [2] was 0.0001.
